Measured values from ChEMBL document CHEMBL2146363, “Allylic thiocyanates as a new class of antitubercular agents” (Bioorg Med Chem Lett, 2012).
Converted amounts (≈) assume the structure as drawn.

Key:
[1] = system: Mycobacterium tuberculosis; test: Antitubercular activity against Mycobacterium tuberculosis H37Rv in GAS medium after 4 days by microplate alamar blue assay; type: functional; conditions: 96 h
Procedure, shortened: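 Replicating M. tuberculosis H37Rv grown in GAS (glycerol–alanine–salts) medium. MIC determined by microplate Alamar Blue assay (MABA).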

[2] = system: Vero; test: Cytotoxicity against african green monkey Vero cells after 72 hrs by MTS assay; type: cell-based; conditions: Chlorocebus sabaeus
Procedure, shortened: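 African green monkey kidney VERO cell line; toxicity read as half-maximal inhibitory concentration (IC50). Each reported value is the average of three individual measurements, rounded to the nearest dilution.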

[3] = system: Mycobacterium tuberculosis; test: Antitubercular activity against Mycobacterium tuberculosis H37Rv in 7H12 medium incubated for 10 days in anaerobic condition followed by incubation for 48 hrs in aerobic condition by low oxygen recovery assay; type: functional
Procedure, shortened: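 Non-replicating M. tuberculosis H37Rv tested in 7H12 medium (palmitic acid carbon source, no glycerol) under low-oxygen conditions by the low-oxygen-recovery assay (LORA), which models persistence or latency. Read-out is MIC.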

[4] = system: Mycobacterium tuberculosis; test: Antitubercular activity against Mycobacterium tuberculosis H37Rv in 7H12 medium after 4 days by microplate alamar blue assay; type: functional; conditions: 96 h
Procedure, shortened: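 Replicating M. tuberculosis H37Rv tested in Middlebrook 7H12 medium, which lacks glycerol and uses palmitic acid as carbon source. MIC read by microplate Alamar Blue assay (MABA).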

[5] = Selectivity ratio of IC50 for african green monkey Vero cells to MIC for Mycobacterium tuberculosis H37Rv in GAS medium; type: functional

## COC(=O)/C(=C/c1ccccc1)CSC(=N)Nc1ccccc1
[1]
  MIC: 16 µM (≈ 5.22 µg/mL)

## COC(=O)/C(=C/c1ccc([N+](=O)[O-])cc1)CN=[N+]=[N-]
[2]
  IC50: > 64 µM
[1]
  MIC: 4 µM (≈ 1.05 µg/mL)
[3]
  MIC: 16 µM (≈ 4.2 µg/mL)
[4]
  MIC: > 32 µM

## COC(=O)/C(=C/c1ccccc1[N+](=O)[O-])CN=[N+]=[N-]
[1]
  MIC: 64 µM (≈ 16.8 µg/mL)

## COC(=O)/C(=C/C=C/c1ccccc1)CN=[N+]=[N-]
[1]
  MIC: 64 µM (≈ 15.6 µg/mL)

## COC(=O)/C(=C/c1ccc2c(c1)OCO2)CN=[N+]=[N-]
[1]
  MIC: 64 µM (≈ 16.7 µg/mL)

## COC(=O)/C(=C/c1ccc(OC)cc1)CN=[N+]=[N-]
[1]
  MIC: > 128 µM

## COC(=O)/C(=C/c1ccccc1)CN=[N+]=[N-]
[1]
  MIC: > 128 µM

## COC(=O)/C(=C/c1ccc2ccccc2c1)CN=[N+]=[N-]
[1]
  MIC: > 128 µM

## COC(=O)/C(=C/c1ccc(Cl)cc1)CN=[N+]=[N-]
[1]
  MIC: > 128 µM

## COC(=O)/C(=C/c1ccccc1Cl)CN=[N+]=[N-]
[1]
  MIC: > 128 µM

## COC(=O)/C(=C/c1ccc(Cl)cc1Cl)CN=[N+]=[N-]
[1]
  MIC: > 128 µM

## COC(=O)/C(=C/c1ccc([N+](=O)[O-])cc1)CSC#N
[1]
  MIC: > 128 µM

## COC(=O)/C(=C/c1ccccc1[N+](=O)[O-])CSC#N
[1]
  MIC: 8 µM (≈ 2.23 µg/mL)

## COC(=O)/C(=C/C=C/c1ccccc1)CSC#N
[1]
  MIC: > 128 µM

## COC(=O)/C(=C/c1ccc2c(c1)OCO2)CSC#N
[1]
  MIC: > 128 µM

## COC(=O)/C(=C/c1ccc(OC)cc1)CSC#N
[1]
  MIC: 16 µM (≈ 4.21 µg/mL)

## COC(=O)/C(=C/c1ccc(OC)c(OC)c1)CSC#N
[1]
  MIC: 16 µM (≈ 4.69 µg/mL)

## COC(=O)/C(=C/c1ccccc1)CSC#N
[1]
  MIC: 1 µM (≈ 0.233 µg/mL)

## COC(=O)/C(=C/c1ccc2ccccc2c1)CSC#N
[2]
  IC50: 32 µM
[1]
  MIC: 0.25 µM (≈ 0.0708 µg/mL)
[3]
  MIC: 16 µM (≈ 4.53 µg/mL)
[4]
  MIC: 32 µM (≈ 9.07 µg/mL)
[5]
  Selectivity ratio: >100

## COC(=O)/C(=C/c1ccc(C)cc1)CSC#N
[2]
  IC50: 32 µM
[1]
  MIC: 0.5 µM (≈ 0.124 µg/mL)
[3]
  MIC: 16 µM (≈ 3.96 µg/mL)
[4]
  MIC: 8 µM (≈ 1.98 µg/mL)

## COC(=O)/C(=C/c1ccc(Cl)cc1)CSC#N
[2]
  IC50: 16 µM
[1]
  MIC: 0.25 µM (≈ 0.0669 µg/mL)
[3]
  MIC: 8 µM (≈ 2.14 µg/mL)
[4]
  MIC: 8 µM (≈ 2.14 µg/mL)

## COC(=O)/C(=C/c1ccccc1Cl)CSC#N
[1]
  MIC: > 128 µM

## COC(=O)/C(=C/c1ccc(Cl)cc1Cl)CSC#N
[1]
  MIC: > 128 µM

## COC(=O)/C(=C/c1ccccc1Br)CSC#N
[2]
  IC50: 32 µM
[1]
  MIC: 0.25 µM (≈ 0.078 µg/mL)
[3]
  MIC: 4 µM (≈ 1.25 µg/mL)
[4]
  MIC: 8 µM (≈ 2.5 µg/mL)
[5]
  Selectivity ratio: >100

## COC(=O)/C(=C/c1ccc(Br)cc1)CSC#N
[2]
  IC50: 32 µM
[1]
  MIC: 0.25 µM (≈ 0.078 µg/mL)
[3]
  MIC: 16 µM (≈ 5 µg/mL)
[4]
  MIC: 16 µM (≈ 5 µg/mL)
[5]
  Selectivity ratio: >100

## COC(=O)/C(=C/c1ccc(F)cc1)CSC#N
[2]
  IC50: 32 µM
[1]
  MIC: 0.5 µM (≈ 0.126 µg/mL)
[3]
  MIC: 16 µM (≈ 4.02 µg/mL)
[4]
  MIC: 16 µM (≈ 4.02 µg/mL)

## COC(=O)/C(=C/c1ccc([N+](=O)[O-])cc1)CSC(=N)N
[1]
  MIC: 8 µM (≈ 2.36 µg/mL)
[4]
  MIC: 64 µM (≈ 18.9 µg/mL)

## COC(=O)/C(=C/c1ccc2c(c1)OCO2)CSC(=N)N
[1]
  MIC: > 128 µM

## COC(=O)/C(=C/c1ccc(OC)cc1)CSC(=N)N
[1]
  MIC: 32 µM (≈ 8.97 µg/mL)

## COC(=O)/C(=C/c1ccccc1)CSC(=N)N
[1]
  MIC: 64 µM (≈ 16 µg/mL)

## COC(=O)/C(=C/c1ccccc1Cl)CSC(=N)N
[1]
  MIC: > 128 µM

## COC(=O)/C(=C/c1ccc([N+](=O)[O-])cc1)CSC(=N)Nc1ccccc1
[2]
  IC50: > 64 µM
[1]
  MIC: 4 µM (≈ 1.49 µg/mL)
[3]
  MIC: > 64 µM
[4]
  MIC: > 32 µM

## COC(=O)/C(=C/c1cccc([N+](=O)[O-])c1)CSC(=N)Nc1ccccc1
[1]
  MIC: 16 µM (≈ 5.94 µg/mL)

## COC(=O)/C(=C/c1ccccc1[N+](=O)[O-])CSC(=N)Nc1ccccc1
[1]
  MIC: 16 µM (≈ 5.94 µg/mL)

## COC(=O)/C(=C/c1ccc2c(c1)OCO2)CSC(=N)Nc1ccccc1
[1]
  MIC: 16 µM (≈ 5.93 µg/mL)

## COC(=O)/C(=C/c1ccc(OC)cc1)CSC(=N)Nc1ccccc1
[1]
  MIC: 16 µM (≈ 5.7 µg/mL)

## COC(=O)/C(=C/c1ccc(C)cc1)CSC(=N)Nc1ccccc1
[1]
  MIC: 16 µM (≈ 5.45 µg/mL)

## COC(=O)/C(=C/c1ccc(Cl)cc1)CSC(=N)Nc1ccccc1
[1]
  MIC: 8 µM (≈ 2.89 µg/mL)

## COC(=O)/C(=C/c1ccc(F)cc1)CSC(=N)Nc1ccccc1
[1]
  MIC: 8 µM (≈ 2.76 µg/mL)

## COC(=O)/C(=C/c1ccccc1)CS/C(=N\C(C)=O)NC(C)=O
[1]
  MIC: 32 µM (≈ 10.7 µg/mL)

## COC(=O)/C(=C/c1ccccc1Cl)CS/C(=N\C(C)=O)NC(C)=O
[1]
  MIC: 32 µM (≈ 11.8 µg/mL)
